Shown are actives, neighbours in structure and some others; about 4.1% of the full set was active somewhere.
KCNQ1 inh: inhibitors of human KCNQ1 potassium channel; AID 2642; hit rate 1.3% among 310,000; B-score at 10 µM; CHO-K1 KCNQ1, FluxOR thallium flux fluorescence; active compounds read high;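 active = compounds whose thallium flux B-score, printed positive for inhibition, exceeds three library SD while starting fluorescence stays within three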;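 also: channel opened by potassium depolarization with thallium stimulus after 20 min compound exposure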
KCNK3 block: human KCNK3 channel inhibition, primary screen. O14649. CHO-KCNK3 thallium flux, FluxOR fluorescence; active compounds read low. B-score at 10 µM. hit rate 0.84% among 340,000. AID 602410;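 active = B-score under library mean minus 4 SD, starting fluorescence ratio at most library mean plus 5 SD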;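 also: more negative B-score means stronger inhibition of thallium flux through KCNK3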
Target sequence (O14649 whole entry, looked up): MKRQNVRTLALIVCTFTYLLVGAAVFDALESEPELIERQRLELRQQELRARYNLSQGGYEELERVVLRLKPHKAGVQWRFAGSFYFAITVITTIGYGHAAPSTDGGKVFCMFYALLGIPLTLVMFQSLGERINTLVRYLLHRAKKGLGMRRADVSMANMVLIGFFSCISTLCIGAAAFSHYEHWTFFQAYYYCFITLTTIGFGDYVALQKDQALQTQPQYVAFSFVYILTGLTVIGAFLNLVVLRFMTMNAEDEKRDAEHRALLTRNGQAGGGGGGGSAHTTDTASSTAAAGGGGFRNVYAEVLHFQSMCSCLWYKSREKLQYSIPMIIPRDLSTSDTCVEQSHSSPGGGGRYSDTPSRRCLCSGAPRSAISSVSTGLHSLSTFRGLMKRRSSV
Cl transport mod: modulators of human KCC2 chloride dependent transport. Q9H2X9. KCC2 cells, thallium flux FluoZin-2 fluorescence. B-score of Tl+ flux slope (higher = more flux/activation; lower = inhibition) at 10 µM. hit rate 2.2% among 190,000;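 active = thallium flux slope and its plate-corrected score both differing from the plate sample mean at a set confidence after two filtering rounds, in either direction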;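 also: slope of fluorescence scaled to starting intensity during 10 to 20 s after thallium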
KCNQ1 pot: potentiators or activators of human KCNQ1 potassium channel; P51787; CHO-K1 KCNQ1, thallium flux FluxOR fluorescence; active compounds read high; B-score at 10 µM; hit rate 0.35% among 310,000; AID 2648;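 active = fluorescence ratio B-score, a plate-corrected score, at least three library SD, with initial intensity B-score within 5 SD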
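assay system = KCNQ1-transfected CHO-K1 cells | medium = assay buffer with matched DMSO | probe or stimulus = depolarizing K+/Tl+ stimulus, K2SO4 and Tl2SO4 each 12.5 mM in 5x stock | dosing = single dose | incubation = dye 90 min, compound 20 min, room temperature | detection = kinetic FluxOR fluorescence, 10 s baseline plus 110 s post-stimulus | evaluation = ratio B score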
hERG protect: shields human hERG channel from block by proarrhythmic agents; Q12809; CHO-hERG, FluxOR thallium flux, dofetilide IC70 present; activation (rescue from dofetilide block), less the hit threshold, % at 10 µM; hit rate 0.51% among 310,000;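 active = activation above the mean of controls blocked by dofetilide plus 5 SD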;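 also: thallium influx through hERG after potassium depolarization seen as dye fluorescence rise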
KCNK9 inh: blocks the human KCNK9 two-pore domain potassium channel; Q9NPC2; HEK293 KCNK9, FluxOR thallium flux fluorescence; active compounds read low; B-score at 10 µM; hit rate 1.2% among 310,000;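 active = ratio B-score over 3 SD below the library mean, with starting fluorescence within 5 SD of its mean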;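 also: negative B-score means less thallium flux so channel inhibition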
Target sequence (Q9NPC2 whole entry, looked up, the tested form may be a part): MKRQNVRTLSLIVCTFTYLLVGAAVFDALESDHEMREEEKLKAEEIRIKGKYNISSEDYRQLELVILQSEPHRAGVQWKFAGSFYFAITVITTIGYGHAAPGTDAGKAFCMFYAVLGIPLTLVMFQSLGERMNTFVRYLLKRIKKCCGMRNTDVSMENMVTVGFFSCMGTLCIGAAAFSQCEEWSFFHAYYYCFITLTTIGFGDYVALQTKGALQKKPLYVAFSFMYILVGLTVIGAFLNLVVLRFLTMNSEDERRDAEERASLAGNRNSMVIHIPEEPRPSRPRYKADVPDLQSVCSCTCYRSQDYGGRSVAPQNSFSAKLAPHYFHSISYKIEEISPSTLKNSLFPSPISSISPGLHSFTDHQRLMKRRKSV
KCC2 secondary: KCC2 (human) modulation, secondary assay; shares compounds with Cl transport mod; HEK293-KCC2, thallium flux, FluoZin2 fluorescence; active compounds read high; normalised thallium flux (F/F0 slope) at 10 µM; hit rate 15% among 3,700; AID 1713;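 active = thallium flux slope above the same plate's solvent-only control mean plus 3 SD; inconclusive = the two replicate wells disagree; inactive = no significant difference from solvent-only control wells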
KCC2 bumet counter: bumetanide-insensitive thallium flux in KCC2 cells with ouabain, counter-screen | hit rate 49% among 3,700 | normalized thallium flux at 10 µM | shares compounds with Cl transport mod | HEK293-KCC2 + bumetanide/ouabain, thallium flux FluoZin2; active compounds read high;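 active = thallium entry rate above the same plate's blocked-transporter control wells by more than 3 SD; inconclusive = the two repeat wells disagree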;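 also: raw slope of fluorescence over initial fluorescence between 10 and 20 s after thallium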
KCC2 secondary2: KCC2 (human) modulation, second secondary assay. shares compounds with Cl transport mod. HEK293-KCC2, thallium flux FluoZin2 fluorescence; actives lie on both sides; F/F0 rise rate, 10–20 s post-thallium. normalized thallium flux at 10 µM. hit rate 23% among 3,700. AID 1715;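 active = thallium flux slope more than 3 SD above or below the plate's solvent-only control mean, mostly below; inconclusive = the two repeat wells disagreed; inactive = no significant shift from solvent-only controls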;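 also: raw slope with 0.1% DMSO as baseline and bumetanide as block control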
HEK counter1: acts in parental HEK cells, KCC2 counter-screen | thallium flux rate (normalised fluorescence) at 10 µM | HEK293 parental cells, thallium flux FluoZin2, ouabain; baseline-ratio fluorescence slope, 10–20 s after thallium | hit rate 46% among 3,700 | shares compounds with Cl transport mod;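 active = thallium flux rate significantly above the same plate's solvent-only control wells, beyond their mean plus 3 SD; inconclusive = the two replicate wells gave conflicting results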
KCC2 retest ouab: modulates human KCC2 on retest with ouabain; shares compounds with Cl transport mod; HEK293-KCC2, thallium flux FluoZin2 fluorescence; bidirectional: low = inhibitor, high = activator; raw Tl+ flux slope (below DMSO = inhibition, above = activation) at 10 µM; hit rate 48% among 3,700; AID 1717;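 active = thallium flux slope beyond 3 SD from same-plate DMSO control mean in most replicates, usually higher, sometimes lower; inconclusive = repeat tests gave conflicting results; inactive = no significant difference from controls in most replicates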;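 also: slope of initial-normalized fluorescence between seconds 10 and 20 after thallium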
HEK counter2: counter-screen for KCC2 modulators: effect in parental HEK293 cells | thallium flux slope at 10 µM | shares compounds with Cl transport mod | hit rate 33% among 3,700 | thallium flux FluoZin-2 fluorescence slope;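 active = thallium flux slope above the same plate's solvent-control mean plus 3 SD in both duplicate wells; inconclusive = duplicate wells that disagreed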;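 also: run without ouabain in cells lacking the KCC2 cotransporter; slope of fluorescence scaled to its starting value between 10 and 20 s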
* hit, by the source's call; i = inactive; ? = inconclusive; · = not tested or not shown.

SMILES	KCNQ1 inh	KCNK3 block	Cl transport mod	KCNQ1 pot	hERG protect	KCNK9 inh	KCC2 secondary	KCC2 bumet counter	KCC2 secondary2	HEK counter1	KCC2 retest ouab	HEK counter2
COc1ccc(NS(=O)(=O)c2cccc(C(=O)O)c2)cc1S(=O)(=O)N1CCCCC1	·	i	·	·	·	·	·	·	·	·	·	·
O=C(COC(=O)c1cccnc1Cl)Nc1nc(-c2ccccc2)cs1	i	i	-5.3*	i	-16	i	0.0056*	0.0063	0.029	0.0068	0.041*	0.01
CC1CCCCN1C(=O)CSc1nnc(-c2c[nH]c3ccccc23)o1 (stereo not drawn)	i	i	-3.3*	i	-11	i	0.018	0.0048	0.023*	0.0074	0.015	0.01
CC1CCCC(C)N1c1nnc(NC(=O)c2cc(-c3ccc(Br)cc3)on2)s1 (stereo not drawn)	i	i	12*	i	-22	i	0.0087	0.02*	0.028	0.011*	?	?
COc1ccccc1CN(Cc1nc2ccccc2c(=O)[nH]1)S(=O)(=O)c1ccc(C)cc1	i	i	·	i	-4	i	0.0094	0.0059	0.03	0.0071	0.019	0.01
O=C(NC(=S)NCc1ccc(F)cc1)c1ccccc1	i	i	48*	i	-14	i	0.027*	0.053*	0.039*	0.021*	0.029*	0.023*
Cc1cc(N)ccc1-n1nc2ccccc2n1	i	i	·	i	-7	i	·	·	·	·	·	·
O=C(NNC(=O)c1ccc(Cl)cc1Cl)c1csc(-c2cccnc2)n1	i	i	8.1*	i	-4	i	0.0059	0.018*	0.033	0.015*	?	0.018*
O=c1c2ccccc2nc(-c2ccc([N+](=O)[O-])cc2)n1O	i	i	9*	i	4	i	?	0.02*	0.034	0.016*	0.028*	?
O=C(C=Cc1cccs1)c1ccc(Cl)s1	·	i	·	·	·	·	·	·	·	·	·	·
Cc1cccc(CC(=O)NCC2CCCCC2)c1	i	i	·	i	-1	i	·	·	·	·	·	·
O=[N+]([O-])c1cc(/C=N/n2c(-c3cccnc3)n[nH]c2=S)ccc1Cl	i	i	8.1*	i	-6	i	0.0063	0.077*	0.033	?	?	?
CCCn1c(C)nc2c(c1=O)c1nc3ccccc3nc1n2CCC1=CCCCC1	i	i	-0.13	i	-10	i	·	·	·	·	·	·
C/C(=N\NC(=S)Nc1ccc(C)cc1)c1cccc(N)c1	i	i	9.4*	i	-22	i	0.018*	0.053*	0.035	0.063*	0.048*	0.017*
Cc1ccc(S(=O)(=O)N2CCN=C2SCc2ccc(Cl)c(Cl)c2)cc1	i	i	-0.028	i	-2	i	·	·	·	·	·	·
Cc1onc(-c2ccccc2)c1C(=O)NNC(=S)NC(=O)c1ccc(Cl)cc1Cl	i	i	16*	20*	-4	i	?	0.044*	0.055*	0.039*	0.045*	0.042*
O=C(COc1cccc(C(F)(F)F)c1)NNC(=O)c1ccc(=O)[nH]c1	·	i	·	·	·	·	·	·	·	·	·	·
CC(C)NC(=O)N1c2ccccc2Sc2ccccc21	i	i	·	i	-6	i	·	·	·	·	·	·
CC(C)c1nnc(NC(=O)c2cccnc2)s1	i	i	7.8*	i	-9	i	0.016	0.0051	0.027	0.0073	0.016	0.011
C(=C\c1ccccc1)/CN1CCN(Cc2ccc3c(c2)OCCO3)CC1	i	·	3.4*	i	-11	i	0.0083	0.005	0.035	0.008	0.021	0.011
O=C(Oc1cc(=O)n2ccccc2n1)c1ccccc1	i	i	-4.3*	i	-12	i	0.012*	0.0074	0.028	0.0056*	0.021	0.0095
Cc1cc2ccccn2c1C(=O)c1ccc([N+](=O)[O-])cc1[N+](=O)[O-]	i	i	·	i	-5	i	·	·	·	·	·	·
O=C(N/N=C/c1ccc(-c2cccc(C(F)(F)F)c2)o1)c1ccccc1O	i	i	4.8*	i	-5	i	0.0069	0.029*	0.033	0.016*	?	0.019*
Cc1ccccc1C(=O)NC(=S)Nc1ccccc1N1CCCC1	i	i	11*	i	-7	i	0.0068	0.025*	0.031	0.026*	0.03*	0.015*
c1ccc(C2Oc3ccccc3C3CC(c4cccs4)=NN32)cc1 (stereo not drawn)	i	i	9.3*	i	-4	i	0.01	0.046*	0.037	0.06*	0.055*	0.02*
SMILES	KCNQ1 inh	KCNK3 block	Cl transport mod	KCNQ1 pot	hERG protect	KCNK9 inh	KCC2 secondary	KCC2 bumet counter	KCC2 secondary2	HEK counter1	KCC2 retest ouab	HEK counter2
O=S(=O)(Nc1ccc(F)cc1)N1CCCCCC1	i	i	·	i	-4	i	·	·	·	·	·	·
CCOC(=O)c1ccc2ncc(C(=O)OCC)c(NCCCN3CCOCC3)c2c1	i	i	-0.19	i	-5	i	·	·	·	·	·	·
COC(=O)c1ccc(NC(=O)CSC2=NC(=O)C(c3ccccc3)C(=O)N2)cc1 (stereo not drawn)	i	i	9.2*	i	-6	i	0.0095	?	0.031	0.0074	0.019	?
O=C(COc1ccc(Br)cc1)Nc1ccc(CN2CCOCC2)cc1	i	i	·	i	-7	i	·	·	·	·	·	·
COc1ccc(CNC(=O)c2cc(S(=O)(=O)N3CCCCC3)ccc2N2CCOCC2)cc1OC	·	i	·	·	·	·	·	·	·	·	·	·
CCN(Cc1ccncc1)C(=O)c1cc(COc2ccc(OC)cc2Cl)on1	i	i	·	i	-11	i	·	·	·	·	·	·
Cc1ccc(C(=O)Nc2ncc(Cc3ccc(F)cc3)s2)o1	i	i	-4.8*	i	-8	i	0.0075	0.007	0.031	?	0.018	?

Compound activity: PubChem BioAssay, several laboratories
